# Source: PubChem
# XiGFP reactiv = reactivates the inactive X chromosome in mouse fibroblasts | XiGFP mouse fibroblasts, % GFP-positive cells imaging, 3 d; cells co-treated with 5-aza-dC sensitizer; scaled so ellipticine positive control = 100% | activation, % at 7.58 µM | 0.055% of 360,000 active | AID 743238;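 active means mean normalized replicate activation at least 10% and every replicate at or above 10%; inconclusive means only one of the two criteria met; inactive means mean below 10% and not all replicates reach 10%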;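 further: 0% = median of on-plate neutral control wells and 100% = ellipticine 6 µM median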
#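 Schedule: 3 d treatment, 15 min room-temperature fixation; system: 68-5-11 XiGFP fibroblast line; buffer or medium: DMEM plus 5-aza-dC sensitizer; control set: ellipticine 6 µM positive control; compound: one concentration, pinned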
# Cneo AK release = causes C. neoformans cell lysis; adenylate kinase release luminescence, 4 h; normalised: neutral wells 0, clomiphene wells 100; lysis activity, % at 15 µM; 0.2% of 360,000 active; AID 651654;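 active means mean lysis activity across replicates of at least 80%, whatever share of replicates individually reach that level; inactive means mean lysis activity below 80%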
#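 Signal: Adenylate kinase release luminescence | Assay system: Log-phase Cryptococcus neoformans yeast cells | Input: Cells at 5 × 10^6 per mL | Buffer or medium: Fresh YPD growth medium | Compound: Single dose | Schedule: Static 4 h at 37 °C with compound, 1 h detection | Controls: Clomiphene | Read-out: Luminescence rise reflecting yeast cell lysis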
# DENV2 CPE = protects cells from dengue virus 2 cytopathic effect; DENV2-infected cells, cytopathic effect rescue, plate reader; CPE inhibition, % at 9.99 µM; 1.7% of 350,000 active; AID 651640; in the data active means CPE inhibition above about 20%, passing the limit was not always enough; inconclusive means no clear call, values can overlap the other calls; tested in BHK-21 cells;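 further: 0% = median of neutral control wells and 100% = median of positive control wells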
# Statin myotox sup = protects C2C12 myotubes from simvastatin toxicity. ATP luminescence, 48 h; scaled: DMSO 0, geranylgeraniol control 100. rescue of ATP level, % at 7.49 µM. 0.78% of 330,000 active. AID 602340;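 active means mean ATP rescue above about 67%, or every replicate alone reaching that limit, limit read from the data, passing the limit was not always enough; inconclusive means no clear call, values can overlap the other calls; inactive means mean under the limit and some replicate under it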;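 further: myotubes were challenged with 10 µM simvastatin during compound exposure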
# An asterisk follows results filed as active; ? = inconclusive; / = no result shown. Sampled rows, rich in hits. Any-hit rate of the full collection: about 2.1%.
SMILES,XiGFP reactiv,Cneo AK release,DENV2 CPE,Statin myotox sup
O=C(NCc1cccc(F)c1)[C@@H]1[C@@H](CO)[C@@H]2Cn3c(cccc3=O)[C@H]1N2C(=O)c1cnccn1,0,-1,82*,1
CC1CC(C)CN(C(=O)COC(=O)c2ccc(Cl)nc2)C1 (stereo not given),0,-1,1,-4
C[C@H](CO)N1C[C@H](C)[C@H](CN(C)C(=O)Nc2ccc(F)cc2)Oc2c(NC(=O)c3nc4ccccc4s3)cccc2C1=O,0,-2,31*,/
CCOC(=O)CC(=O)CSc1ncc(C(=O)OCC)c(N)n1,/,1,/,120*
Cc1noc(C)c1NC(=O)Nc1ccc2c(c1)C(=O)N([C@@H](C)CO)C[C@H](C)[C@@H](CN(C)C(=O)NC1CCCCC1)OCCCC[C@H](C)O2,0,5,21*,/
O=C1NC(=O)C2(CCc3ccccc32)N1 (stereo not given),/,-1,/,65*
COc1ccc(Cc2n[nH]c(=S)n2-c2cc(C)ccc2C)cc1OC,0,3,96*,-8
CO[C@H]1CN(C)C(=O)c2cc(NC(C)=O)ccc2OC[C@H](C)N(C(=O)CC2CC2)C[C@@H]1C,0,-2,36*,-2
O=C(C[C@H]1CC[C@H](NC(=O)C2CCOCC2)[C@@H](CO)O1)NCC1CC1,0,/,34*,/
Cc1c(Cl)cccc1NC(=O)CC1Oc2ccccc2NC1=O (stereo not given),0,/,35*,10
NC(=O)CC(NC(=O)c1ccccc1)c1ccc(NC2CCCCCCC2)c([N+](=O)[O-])c1 (stereo not given),0,3,-15,-9
CC1(C)C[C@H]2C3=CCC4[C@@]5(C)CC[C@H](O)[C@](C)(CO)C5CC[C@@]4(C)[C@]3(C)C[C@H]3O[C@@H]1[C@H](O)[C@]32CO (stereo not given in full),0,-1,41*,-15
O=C(C[C@@H]1CC[C@@H](NS(=O)(=O)c2ccccc2)[C@H](CO)O1)NCc1ccncn1,0,5,5,-7
O=C(CCC1COc2ccccc2O1)Nc1ccccn1 (stereo not given),/,-3,/,155*
O=C(C[C@@H]1C[C@H]2c3cc(NC(=O)Nc4ccccc4)ccc3O[C@H]2[C@@H](CO)O1)NCC1CC1,0,0,6,7
CN(C)CC(=O)N1[C@@H]2c3cccc(=O)n3C[C@H]1[C@H](CO)[C@H]2C(=O)NCc1ccccc1,0,6,20*,1
COC(=O)c1ccc(C)c(NS(=O)(=O)c2ccc(OC)cc2)c1,/,1,1,-13
O=C(C[C@@H]1CC[C@H]2[C@@H](COC[C@@H](O)CN2Cc2cccc(-c3ccncc3)c2)O1)N1CCCCC1,0,57,29*,-10
CN(C)CCCNC(=O)OC1CC2CC1[C@H]1CCCCN1C2=O (stereo not given in full),0,/,48*,/
COC(=O)[C@]1(CCS(=O)(=O)c2ccccc2)N=C(c2ccc(OCCCO)cc2)O[C@@H]1c1ccccc1,/,2,-1,/
Cc1ccc(S(=O)(=O)Nc2ccc3c(c2)C(=O)N([C@@H](C)CO)C[C@H](C)[C@H](CN(C)Cc2ccc(C(=O)Nc4ccccc4N)cc2)O3)cc1,1,-2,-7,?
Cc1noc(C)c1NC(=O)N(C)C[C@H]1OCCCC[C@@H](C)Oc2ccc(NS(=O)(=O)c3ccccc3)cc2C(=O)N([C@H](C)CO)C[C@H]1C,0,-2,70*,/
C[C@H]1CN([C@@H](C)CO)C(=O)Cc2cc(N(C)C)ccc2O[C@@H]1CN(C)Cc1ccc2c(c1)OCO2,0,4,-4,21
O=C(Nc1ccc(Cl)cc1)N(CCCN1CCOCC1)Cc1cccs1,0,0,26*,-19
COc1cccc(CNC(=O)C[C@@H]2CC[C@@H](NC(=O)C3CC3)[C@H](CO)O2)c1,0,-2,-7,-4
SMILES,XiGFP reactiv,Cneo AK release,DENV2 CPE,Statin myotox sup
O=C(c1ccccc1)N1CC[C@@H]2[C@H]1c1cc(-c3ccc(F)cc3)ccc1N[C@@H]2CO,0,52,29*,21
O=C(C1CCC1)N1CC(=O)N2[C@@H](CO)[C@@H](c3ccc(C#CCc4ccccc4)cc3)[C@@H]2C1,0,/,-5,/
Cc1ccc(-n2c(C3CC3c3ccc(Cl)cc3)n[nH]c2=S)cc1 (stereo not given),/,5,/,60
C[C@H](CO)N1C[C@H](C)[C@H](CN(C)C)Oc2cc(-c3cccc(C(=O)N(C)C)c3)ccc2S1(=O)=O,1,3,3,13
CC(Oc1ccccc1)C(=O)Nc1nc(-c2ccncc2)cs1 (stereo not given),0,2,-2,-14
C[C@H]1CN([C@@H](C)CO)C(=O)c2cccc(NC(=O)c3ccncc3)c2O[C@H]1CN(C)C(=O)Nc1ccccc1,0,14,16,-3
O=C(C[C@@H]1C[C@H]2c3cc(NC(=O)C4CCC4)ccc3O[C@H]2[C@@H](CO)O1)NC1CCCCC1,0,2,5,2
C[C@@H]1CN([C@H](C)CO)C(=O)Cc2cc(NC(=O)CCN3CCOCC3)ccc2O[C@H]1CN(C)C(=O)Nc1ccc2c(c1)OCO2,0,2,-2,-25
CCOC(=O)Cc1csc(NC(=O)CC(C)(C)C)n1,/,0,/,110*
CCOC(=O)N1CCN(C(=O)CCS(=O)(=O)c2cc3c(cc2Cl)NC(=O)CO3)CC1,1,-3,24*,10
CC(C)NC(=O)Nc1ccc2c(c1)C(=O)N(C)[C@@H]1CC[C@H](CC(=O)NCC(F)(F)F)O[C@@H]1CO2,0,54,-1,11
CCOC(=O)C(=O)Nc1sc(C(=O)N(CC)CC)c(C)c1C#N,0,/,1,/
